# Laboratory results: publication PMC6429430 (ACS Chemical Neuroscience, 2018)
# Read-outs that look alike come from different tables or passages of the source.
# What was measured:
# [1] = tested on: human myeloid progenitors; assay: Colony forming cell; format: cell-based; conditions: human bone marrow cells, 14 days in culture
# Outline: (§1)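 Normal human bone marrow light-density cells, thawed rapidly and washed in IMDM + 10% FBS, were plated at 2.0 × 10^4 cells per culture. Medium was semisolid methylcellulose with rhIL-3 10 ng/mL, rhGM-CSF 10 ng/mL, rhSCF 50 ng/mL and Epo 3 U/mL. Compound was added at final 10, 2 and 0.4 μM, with 0.1% DMSO solvent control and 5-FU (1.0, 0.1, 0.01 μg/mL) as positive control. After 14 days, erythroid (CFU-E, BFU-E) and myeloid (CFU-GM) colonies were scored microscopically. Three replicate cultures were compared with solvent control by two-tailed t test.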
# [2] = tested on: hippocampal LTP (Schaffer collateral-CA1); assay: LTP in 5xFAD mice; format: in vivo, mouse; conditions: aged 5xFAD mice, 1 mg/kg po for 14 days
# Outline: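 Aged 5xFAD mice on a C57BL/6J background (9–12 months) and age-matched WT mice were dosed by oral gavage once daily for 14 days (n = 8 per group). Hippocampal slices (350 μm) were held at room temperature for at least 1 h in oxygenated aCSF (pH 7.4), then perfused at 30 °C for 0.5 h in a multielectrode chamber. Schaffer collateral–CA1 LTP was recorded as normalised fEPSP slope over the last 10 min.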
# [3] = biological target: T1, HDAC11 (Homo sapiens, UniProt Q96DB2); assay: Recombinant HDAC isoform biochemical assay
# T1 sequence (Q96DB2 1-347): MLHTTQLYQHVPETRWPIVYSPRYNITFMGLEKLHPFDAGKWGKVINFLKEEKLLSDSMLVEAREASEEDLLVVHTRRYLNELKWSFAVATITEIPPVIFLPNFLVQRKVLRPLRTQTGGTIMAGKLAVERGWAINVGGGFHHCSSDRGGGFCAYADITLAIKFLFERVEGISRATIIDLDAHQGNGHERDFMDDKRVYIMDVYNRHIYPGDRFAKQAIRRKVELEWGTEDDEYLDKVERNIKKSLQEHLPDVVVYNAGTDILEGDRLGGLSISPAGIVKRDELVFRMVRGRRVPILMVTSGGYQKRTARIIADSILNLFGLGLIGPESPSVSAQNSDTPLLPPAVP
# [4] = Reported 2 week toxicity of CI-994 in dogs; format: in vivo, dog
# [5] = tested on: dendritic spines in CA1 region of the dorsal hippocampus; assay: Hippocampal dendritic spine density analysis; format: in vivo, mouse; conditions: WT mice
# [6] = cited from earlier work
# [7] = tested on: human erythroid progenitors; assay: Colony forming cell; format: cell-based; conditions: human bone marrow cells, 14 days in culture
# Outline: as §1
# [8] = rats, 1.5, 5, 15 mg/kg daily orally, 2 weeks; cited from earlier work
structure (smiles),measurement,setting,value
CC(=O)Nc1ccc(C(=O)Nc2ccccc2N)cc1 [CI-994],myeloid progenitors: % control at 10 μM,[1],0 % control
same,effect on impaired LTP,[2],improves impaired LTP
same,IC50,[3],> 30 µM
same,safety margin,[4]; HED at reported dog NOAEL vs efficacious HED,3.4 fold
same,NOAEL at 2 weeks,"[4]; dog, in vivo, 0.5 mg/kg",16.2 mg/kg
same,increase in total spine density,"[5]; 1 mg/kg daily oral for 14 days, vs vehicle",29%
same,dendritic spine density compared to vehicle-treated controls,"[5]; oral daily 14 days, Rodin-A 1, 3, 6 mg/kg, CI-994 1 and 3 mg/kg",significant increases in spine density
same,reported NOAEL in dogs,[6]; 2 weeks of daily dosing,0.5 mg/kg
same,dose-limiting toxicity,"[6]; dogs, 0.5, 2, 5 mg/kg daily, 2 weeks",primarily bone marrow suppression
same,day 12 AUC,"[6]; male dogs, 2 mg/kg daily",9.91 ng·h/mL
same,erythroid progenitors: % control at 10 μM,[7],0 % control
same,dose-limiting toxicity,[8],primarily bone marrow suppression
